The full list was thinned out, with hits kept by preference.
RORA inh: inhibitors of human nuclear receptor RORA | P35398 | CHO-K1 Gal4-RORA LBD luciferase reporter, luminescence | inhibition, % at 10 µM | actives 0.43% (n = 65,000) | AID 561;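 active means inhibition above the mean of all tested compounds plus 3 SD, cut at about 52% in these data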
Target sequence (P35398 whole entry, looked up, the tested form may be a part): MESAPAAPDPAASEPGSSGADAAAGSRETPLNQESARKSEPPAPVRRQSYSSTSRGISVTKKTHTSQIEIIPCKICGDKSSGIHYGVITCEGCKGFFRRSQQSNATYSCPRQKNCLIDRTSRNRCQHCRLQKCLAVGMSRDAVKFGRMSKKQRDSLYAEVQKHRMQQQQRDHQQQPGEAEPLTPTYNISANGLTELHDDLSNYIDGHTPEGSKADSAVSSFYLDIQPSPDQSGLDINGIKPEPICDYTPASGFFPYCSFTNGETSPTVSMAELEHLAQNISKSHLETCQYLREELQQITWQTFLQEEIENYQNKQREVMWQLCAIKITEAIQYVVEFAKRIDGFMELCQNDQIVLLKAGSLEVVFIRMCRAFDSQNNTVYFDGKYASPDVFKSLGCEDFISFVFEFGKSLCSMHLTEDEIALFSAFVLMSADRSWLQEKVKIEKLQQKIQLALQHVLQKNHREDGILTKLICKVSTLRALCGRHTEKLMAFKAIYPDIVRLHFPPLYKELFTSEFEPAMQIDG
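Test system: CHO-K1 cells with Gal4-hRORA LBD fusion and pG5-luc reporter / Compound: single concentration per compound, 10 µM final / Schedule: 20 h compound treatment, 37 °C / Signal: luminescence from basal luciferase reporter expression / Read-out: % inhibition / Control set: mock-transfected cells as 100%, +RORA DMSO cells as 0% / Replicates: tested once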
Each line names hits and unclear results; the compound was inactive in the other large screens.

CCOc1ccc(C(=O)N2CCCC2C(=O)O)cc1 (configuration not stated)	none
COC(=O)c1cc(Br)c(=O)n(-c2ccc(OC)cc2)c1	none
O=C(Nc1cccc(Br)c1)c1ccn[nH]1	none
COc1nc(N(C#N)CC(N)=O)nc(N2CCCC2)n1	none
Cc1cccc(C)c1OCc1nnc(SCC(=O)Nc2ccccc2F)o1	none
Cc1cc(C(=O)CN2C(=O)c3ccccc3S2(=O)=O)c(C)n1CC1CCCO1 (configuration not stated)	RORA inh 61.7
Cc1cccc(-n2ncc3c(N4CCC5(CC4)OCCO5)ncnc32)c1	none
c1ccc(-n2ncc3c(NCC4CCCO4)ncnc32)cc1 (configuration not stated)	none
Cc1ccc(CS(=O)(=O)CCC(=O)NCCCN2CCCC2=O)cc1	none
Cc1cc(C(F)F)n2nc(C(=O)Nc3ccccc3Br)nc2n1	none
CCCCc1ccc(NC(=O)C2CCCO2)cc1 (configuration not stated)	none
CCn1c(C)nc2cc(-c3nc4n(n3)Cc3ccccc3-4)ccc21	RORA inh 96
c1ccc2nc(-c3nc4ccccc4o3)ccc2c1	RORA inh 58.3
O=C(Nc1sc2c(c1C(=O)O)CCCCC2)c1ccco1	none
COc1ccccc1-c1nnc2sc(-c3ccc(N(C)C)cc3)nn12	RORA inh 56.8
Cc1cccc(N2CC(C(=O)Nc3ccc4c(c3)OCO4)CC2=O)c1C (configuration not stated)	none
O=C(CSc1nnc(NC(=O)CN2CCOCC2)s1)Nc1ccccc1	none
CN(C)c1ccc(-c2nc3ccccc3n2C)cc1	RORA inh 62.2
Cc1cc(C(=O)CN2C(=O)NC3(CCCc4ccccc43)C2=O)c(C)n1Cc1cccs1 (configuration not stated)	none
CC1CC(C)CN(C(=O)CSc2nnc(-c3ccc(Cl)s3)o2)C1 (configuration not stated)	none
C=C(C)Cn1c(N2CC(C)CC(C)C2)nc2c1c(=O)[nH]c(=O)n2C (configuration not stated)	none
COc1ccc(CCn2c(=N)c(C#N)cc3c(=O)n4ccccc4nc32)cc1	none
Cn1c(SCC(N)=O)nnc1C1CCN(C(=O)NCc2ccccc2)CC1	none
Cc1nnc2sc(-c3cc4ccccc4o3)nn12	none
O=C(Cc1ccccc1)Nc1c(C(=O)N2CCOCC2)cnn1-c1ccccc1	none
NC(=O)C1CCN(C(=O)c2cc(S(=O)(=O)N3CCOCC3)c(Cl)cc2Cl)CC1	none
CCN(CC)c1ccc(-c2nc3cnccc3n2C)cc1	none
O=C(NCC12CC3CC(CC(C3)C1)C2)c1cc2n(n1)C(C(F)(F)F)CC(c1ccco1)N2 (configuration not stated)	none
CCCCn1c(SCC(=O)NCc2ccco2)nnc1-c1ccoc1C	none
O=C(Nc1ccccc1C(=O)N1CCOCC1)c1ccncc1	none
CC1CCc2nc(NC(=O)c3ccco3)sc2C1 (configuration not stated)	RORA inh 61.5
COc1ccc(Nc2nc(C)c3ccccc3n2)cc1	none
CCCc1cc(=O)[nH]c(SCC(=O)Nc2cc3c(cc2C(C)=O)OCO3)n1	none
CCOC(=O)C1CCN(C(=O)Nc2ccccc2Cl)CC1	none
Cn1c(-c2ccc(Br)o2)nc2ccccc21	none
Cc1c(C(=O)O)[nH]c2c1C(=O)CC(c1ccc(Cl)cc1)C2 (configuration not stated)	none
O=C(Nc1ccc(-c2nc3ccccc3o2)cc1)c1ccc2c(c1)OCO2	none
Nc1c(C(=O)Nc2ccc(Cl)cc2)oc2ccccc12	none
O=C(Cc1ccccc1)Nc1nc(-c2cccs2)cs1	none
CCCCCOC(=O)c1[nH]c2c(c1C)C(=O)CC(c1ccco1)C2 (configuration not stated)	RORA inh 54
Cc1cc(NC(=O)CCCOc2ccc(Cl)cc2Cl)no1	none
O=S(=O)(Nc1nc2ccccc2nc1NCc1ccco1)c1cccs1	none
Cc1cc(NC(=O)c2ccco2)ncc1NC(=O)Cc1ccccc1	none
O=C(CC1Oc2ccccc2NC1=O)NCc1ccccc1 (configuration not stated)	none
c1ccc(Oc2ccc(-n3cnnn3)cc2)cc1	none
CCOC(=O)c1c(C)[nH]c(C)c1C(=O)CSc1nnc(-c2ccncc2)n1C	none
COCCOC(=O)c1[nH]c2c(c1C)C(=O)C(C(=O)OC)C(C)C2 (configuration not stated)	none
O=C(CSc1cccc2cccnc12)N1CCCC1	none
CCCCc1nc2n[nH]c(N)c2c2c1CCCC2	none
COC(=O)/C=C/S(=O)(=O)c1ccc(NC(C)=O)cc1	none
CCOc1ccc(-c2nnc3ccc(SCc4ccc(C(=O)OC)o4)nn23)cc1	none
COC(=O)c1sc2nc(N3CCCCC3)c3c(c2c1N)CC(C)(C)N(C)C3	none
Cc1nn(CC(=O)Nc2nnc(CC(=O)N3CCCC3)s2)c(=O)c2ccccc12	none
CC1CCCCC1NS(=O)(=O)c1ccc(S(=O)(=O)N2CCCC2)cc1 (configuration not stated)	none
O=C(c1ccc(Cl)cc1)N1CCCCC(Sc2nnc(-c3ccc4c(c3)OCO4)o2)C1=O (configuration not stated)	RORA inh 76
CCc1ccc(-c2nc(CSCC(=O)N3CCN(c4ccccn4)CC3)c(C)o2)cc1	none
N#CN=C1SCCS1	none
CC(C)C1N=C2c3ccccc3N=C(SCC#N)N2C1=O (configuration not stated)	none
CCc1nn2c(=O)cc(N3CCN(c4cc(C)nc5ccccc45)CC3)nc2s1	none
O=C(CSc1nnc(-c2ccccc2Cl)o1)N1CCCCC1	none
CCN1CCN(C(CNS(=O)(=O)c2ccc(OC)cc2)c2cccnc2)CC1 (configuration not stated)	none
CC1=C(C#N)C(=O)OC(C)(C)C1	none
CCn1c(=O)cc(NC2=NCC(C)CN2c2cccc(Cl)c2)n(C)c1=O (configuration not stated)	none
CN=c1scc(C)n1/N=C/c1ccc(O)cc1O	RORA inh 63
Cc1cc(/C=N/n2cnnc2)c(C)n1-c1ccc(OCc2ccc(F)cc2)cc1	RORA inh 70.3
CN(C)c1nc(N)nc(Cn2ccnc2)n1	none
CCOc1ccc(-c2cc(CCCC(=O)NCc3ccco3)no2)cc1	RORA inh 58
Cc1ccc2oc(Nc3nc(C)cc(C)n3)nc2c1	none
CCc1c(C)nc2cc(-c3ccc(OC)cc3)[nH]n2c1=O	none
CCOC(=O)N1CCC(N(C(=O)Nc2ccc(CC)cc2)C(C)CC)CC1 (configuration not stated)	none
CCCCOC(=O)c1[nH]c2c(c1C)C(=O)CC(c1cc(OC)c(OC)c(OC)c1)C2 (configuration not stated)	RORA inh 64
COc1ccc(Cc2nc(-c3cccs3)no2)cc1OC	none
Cc1cccc(-n2ncc3c(N(C)Cc4ccccc4)ncnc32)c1	none
O=C(Nc1ccc(Cc2ccncc2)cc1)c1ccco1	none
CCOc1ccccc1N(CC(=O)NCC1CCCO1)C(=O)CCC(=O)Nc1ccccn1 (configuration not stated)	none
COc1ccc2cc(C3(C)NC(=O)N(CC(=O)NCc4ccco4)C3=O)ccc2c1 (configuration not stated)	none
Cc1ccc(N2C(N)=NC(N)=NC23CCCC3)c(C)c1	none
CC(=O)N1CCN(c2ccc(Nc3nc(C)nc4c3oc3ccccc34)cc2)CC1	none
O=C(CSc1nc2ccccc2c(=O)n1Cc1ccco1)c1ccc(F)cc1	none
C(=N\n1cnnc1)/c1ccc(OC2CSC2)cc1	none
O=C(c1cc(-c2cccs2)on1)N1CCCc2ccccc21	none
O=C(CSc1nnc(-c2cccnc2)o1)OC1CCCCC1	none

High-throughput results as filed in PubChem.
